What is called Ki is the dissociation constant of the complex between target and ligand, obtained from inhibition or displacement. High values mean weaker binding, low ones tighter binding.

The first assay deals with T1, Dihydrofolate reductase (Bos taurus, UniProt P00376).
T1 sequence (P00376 whole entry): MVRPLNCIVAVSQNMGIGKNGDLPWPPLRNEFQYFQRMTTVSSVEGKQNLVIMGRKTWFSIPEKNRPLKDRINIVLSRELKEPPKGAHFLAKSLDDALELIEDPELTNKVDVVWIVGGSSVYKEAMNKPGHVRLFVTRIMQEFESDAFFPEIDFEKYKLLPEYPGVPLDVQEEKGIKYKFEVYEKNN
In words: Inhibitory activity against bovine liver Dihydrofolate reductase at pH 7.2. In short, it runs like this:
(§1)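 DHFR from chicken liver and from bovine liver, each assayed at pH 7.2 by the group's earlier-reported inhibition procedure. Potency is expressed as an apparent inhibition constant, reported as log(1/Ki app).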
`Nc1ncc(Cc2cc(O)cc(O)c2)c(N)n1` came in with a Ki of 407 µM.

Turning to `COCCOc1cccc(Cc2cnc(N)nc2N)c1`, the Ki amounted to 2.63 µM.

Regarding `COCCOc1ccc(Cc2cnc(N)nc2N)cc1OCCOC`, the affinity corresponds to a Ki of 6.76 µM.

In turn, `CCCCCCOc1ccc(Cc2cnc(N)nc2N)cc1` gave an inhibition constant Ki of 2.82 µM.

On to `COCCOc1ccc(Cc2cnc(N)nc2N)cc1`, for which affinity was put at a Ki of 4.9 µM.

In turn, `NC(=O)COc1cccc(Cc2cnc(N)nc2N)c1` had an inhibition constant Ki of 5.37 µM.

Compound `CCCCCCCOc1ccc(Cc2cnc(N)nc2N)cc1` [5-(4-Heptyloxy-benzyl)-pyrimidine-2,4-diamine] registered an inhibitory constant (Ki) of 3.55 µM.

The target of another assay is T2, Dihydrofolate reductase (Gallus gallus, UniProt P00378).
T2 sequence (P00378 whole entry): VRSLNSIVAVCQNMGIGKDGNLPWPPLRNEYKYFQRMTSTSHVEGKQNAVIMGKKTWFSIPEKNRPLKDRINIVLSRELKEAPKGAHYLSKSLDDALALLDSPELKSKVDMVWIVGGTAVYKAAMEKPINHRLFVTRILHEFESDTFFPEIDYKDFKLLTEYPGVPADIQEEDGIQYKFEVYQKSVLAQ
Put plainly: Inhibitory activity against chicken Dihydrofolate reductase at pH 7.2. In outline: as §1
Take `COCCOc1cccc(Cc2cnc(N)nc2N)c1`: the inhibition constant Ki worked out at 14.8 µM.

A further assay has as its target T1, Dihydrofolate reductase. In words: Inhibitory activity against bovine liver dihydrofolate reductase at pH 7.2.
`Nc1ncc(Cc2ccc(O)c(O)c2)c(N)n1` yielded a Ki of 25.7 µM.

As to `Nc1ncc(Cc2ccc([N+](=O)[O-])cc2)c(N)n1`, the affinity corresponds to a Ki of 3.72 µM.

Take `Nc1ncc(Cc2cccc(Br)c2)c(N)n1`: affinity was put at a Ki of 1.55 µM.

`Nc1ncc(Cc2ccc(F)cc2)c(N)n1` showed a Ki of 3.09 µM.

Compound `Nc1ncc(Cc2cccc(Cl)c2)c(N)n1` came in with a Ki of 1.59 µM.

On to `Nc1ncc(Cc2ccc(Cl)cc2)c(N)n1`, for which the inhibitory constant (Ki) came to 2.51 µM.

For `Nc1ncc(Cc2cccc(C(F)(F)F)c2)c(N)n1`, the inhibitory constant (Ki) was found to be 1.66 µM.

The compound `Nc1ccc(Cc2cnc(N)nc2N)cc1` showed an inhibitory constant (Ki) of 11 µM.

As for `CN(C)c1ccc(Cc2cnc(N)nc2N)cc1`, the affinity, expressed as Ki, was 6.17 µM.

In the case of `Nc1ncc(Cc2ccc(Br)cc2)c(N)n1`, the Ki was found to be 3.8 µM.

For the compound `Cc1ccc(Cc2cnc(N)nc2N)cc1`, the affinity corresponds to a Ki of 5.37 µM.

`CC(=O)Nc1ccc(Cc2cnc(N)nc2N)cc1[N+](=O)[O-]` gave a Ki of 2.82 µM.

The compound `COc1ccc(Cc2cnc(N)nc2N)cc1` [5-(4-Methoxy-benzyl)-pyrimidine-2,4-diamine] registered a Ki of 4.47 µM.

`COc1ccc(Cc2cnc(N)nc2N)cc1OC` [Diaveridine] registered an inhibition constant (Ki) of 2.19 µM.

The target of another assay is T2, Dihydrofolate reductase. In words: Inhibitory activity against chicken dihydrofolate reductase at pH 7.2.
Turning to `Nc1ncc(Cc2ccccc2)c(N)n1`, the Ki turned out to be 19.5 µM.

In the case of `Cc1cccc(Cc2cnc(N)nc2N)c1`, the affinity corresponds to a Ki of 19.1 µM.

As to `Nc1ncc(Cc2cccc(F)c2)c(N)n1`, affinity was put at a Ki of 20 µM.

As for `Nc1ncc(Cc2ccc([N+](=O)[O-])cc2)c(N)n1`, the inhibition constant Ki amounted to 42.7 µM.

`Nc1ncc(Cc2ccc(F)cc2)c(N)n1` came in with a Ki of 16.2 µM.

`Nc1ncc(Cc2cccc(Cl)c2)c(N)n1` showed an inhibition constant Ki of 9.77 µM.

`COc1ccc(Cc2cnc(N)nc2N)cc1C(F)(F)F`: the affinity, expressed as Ki, was 10.2 µM.

Compound `CN(C)c1ccc(Cc2cnc(N)nc2N)cc1` gave an inhibitory constant (Ki) of 97.7 µM.

Compound `Nc1ncc(Cc2ccc(OC(F)(F)F)cc2)c(N)n1` came in with an inhibition constant Ki of 55 µM.

`CCCCOCc1cccc(Cc2cnc(N)nc2N)c1` gave a Ki of 6.76 µM.

In the case of `CC(=O)Nc1ccc(Cc2cnc(N)nc2N)cc1`, affinity was put at a Ki of 55 µM.

The compound `Nc1ncc(Cc2cccc(I)c2)c(N)n1` yielded an inhibition constant (Ki) of 16.2 µM.

The compound `COCCOc1c(OC)cc(Cc2cnc(N)nc2N)cc1OC` [5-[3,5-Dimethoxy-4-(2-methoxy-ethoxy)-benzyl]-pyrimidine-2,4-diamine] returned a Ki of 229 µM.

For the compound `COc1ccc(Cc2cnc(N)nc2N)cc1OC` [Diaveridine], the Ki came out at 34.7 µM.

The values are drawn from BindingDB's records for doi:10.1021/jm00346a020 (1982).
